High-throughput results: PubChem BioAssay, Broad Institute
This is a sample that favours compounds with a hit; in the whole collection about 2.6% have one here.
RAD54 branch: inhibitors of human RAD54 branch migration, primary screen, biochemical, fluorescence, single point. AID 602329, 2012. 0.14% of 360,000 active. inhibition, % at 10.4 µM. RAD54 Holliday junction branch migration, FAM/BHQ fluorescence;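 active = mean normalized replicate activity at least 40 and at least half of replicates scoring 40 or more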;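 note: inhibitors cause a drop in the FAM fluorescence signal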
MLL AF4-AF9 inh: inhibitors of AF4 peptide binding to AF9, primary screen, biochemical, AlphaScreen, biotin-AF4 peptide, FLAG-AF9, single point | Protein AF-9 (Homo sapiens), P42568 | inhibition, % at 10 µM | 0.47% of 350,000 active | AID 651704, 2012;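 active = every replicate reaching a set inhibition limit, whatever the replicate mean, cut at about 25% in these data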
E-selectin induc: E-selectin induction in HUVECs, primary screen, imaging, HUVEC, immunofluorescence imaging, single point; normalized: neutral wells 0, TNF-alpha wells 100; activation, % at 7.58 µM; 0.37% of 260,000 active; AID 686992, 2013;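 active = mean E-selectin-positive cell signal at least 10% of the positive control, reached in at least 60% of replicates, without over 20% cell loss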
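Read-out basis: % PE-positive cells; Test system: HUVEC primary endothelial cells; Technique: immunofluorescence imaging; Dosing: single-point compound dose.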
rRNA inh HTS: reduced GFP signal of wild-type E. coli, primary screen, bacterial rRNA inhibitor project, GFP/RFP fluorescence, OD600, single point. E. coli WT GFP vs humanized-ribosome RFP mutants, 24 h; stronger effect = lower value; DMSO median 0, no signal -100. GFP signal change (wild-type ribosome), % (test concentration not listed). 1.6% of 350,000 active. AID 720706, 2013;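 active = significant combined selectivity score with lowered wild-type GFP, culture density cut under 30%, mutant RFP and density less affected; inactive = any of these conditions unmet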
INS-1E GSIS act: GLuc luminescence reporter in INS-1E cells, primary screen for activators of glucose-dependent secretion of insulin; INS-1E GLuc reporter insulin secretion, 2-3 h; activation, % at 16.6 µM; 0.61% of 370,000 active; AID 743287, 2014;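 active = lowest replicate activation of at least 40%, so every replicate reaches that level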
RAD52 anneal inh: RAD52 DNA annealing inhibitors, primary screen, biochemical, FRET, single point, set 2; DNA repair protein RAD52 homolog (Homo sapiens), P43351; recombinant RAD52 DNA annealing, FRET fluorescence; inhibition, % at 18.7 µM; 0.46% of 360,000 active;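 active = every replicate showing at least 50% inhibition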
Target sequence (P43351 whole entry, looked up): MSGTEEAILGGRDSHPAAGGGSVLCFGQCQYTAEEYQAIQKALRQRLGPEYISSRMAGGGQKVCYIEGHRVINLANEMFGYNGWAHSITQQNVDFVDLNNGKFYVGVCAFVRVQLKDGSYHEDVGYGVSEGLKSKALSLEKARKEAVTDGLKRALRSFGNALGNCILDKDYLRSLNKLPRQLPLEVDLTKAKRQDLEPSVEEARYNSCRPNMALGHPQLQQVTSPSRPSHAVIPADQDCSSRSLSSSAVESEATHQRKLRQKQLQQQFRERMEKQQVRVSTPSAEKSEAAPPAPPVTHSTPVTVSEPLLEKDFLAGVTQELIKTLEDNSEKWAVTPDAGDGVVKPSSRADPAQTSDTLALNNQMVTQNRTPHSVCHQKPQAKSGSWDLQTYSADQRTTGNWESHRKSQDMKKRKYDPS
Each line names hits and unclear results; the compound was inactive in the other large screens; ! = not active in a repeat.

COc1cccc(-c2ccc3n(c2=O)C[C@@H]2[C@@H](CO)[C@H](C(=O)N4CCCCC4)N(C)[C@H]32)c1	none
CC(C)C#Cc1cnc2c(c1)C(=O)N([C@H](C)CO)C[C@H](C)[C@H](CN(C)Cc1ccc3c(c1)OCO3)O2	E-selectin induc inconclusive
COC(=O)c1ccc2c(=O)[nH]c(CSc3nc(-c4ccc(F)cc4)cs3)nc2c1	INS-1E GSIS act 57.9 (no result: RAD54 branch, MLL AF4-AF9 inh, rRNA inh HTS, RAD52 anneal inh)
C[C@H](CO)N1C[C@H](C)[C@@H](CN(C)S(=O)(=O)c2ccccc2F)Oc2ncc(C#Cc3ccncc3)cc2C1=O	none (no result: E-selectin induc)
Nc1cc(N)nc(SCc2ccccc2Cl)n1	none
O=[N+]([O-])c1ccc2c(c1)C(N1CCN(CCO)CC1)Cc1ccc(F)cc1S2 (centres undefined)	none (no result: INS-1E GSIS act)
COc1ccc(CN(C)C[C@@H]2OCCCC[C@H](C)Oc3ccc(NS(=O)(=O)c4ccc(Cl)cc4)cc3C(=O)N([C@H](C)CO)C[C@@H]2C)cc1	RAD52 anneal inh 55 (no result: E-selectin induc)
COCC(=O)N(C)C[C@@H]1Oc2cc(-c3ccc(F)cc3)ccc2S(=O)(=O)N([C@H](C)CO)C[C@H]1C	E-selectin induc 58!
O=c1c2ccccc2sn1-c1cc(S(=O)(=O)N2CCOCC2)ccc1N1CCOCC1	INS-1E GSIS act 208 (no result: MLL AF4-AF9 inh, E-selectin induc, rRNA inh HTS, RAD52 anneal inh)
C[C@H](CO)N1C[C@H](C)[C@@H](CN(C)C(=O)C2CCCCC2)Oc2ncc(-c3ccccc3)cc2C1=O	none
O=C(CNc1ccccc1)N/N=C/c1ccc2c(c1)OCCO2	none (no result: RAD54 branch, MLL AF4-AF9 inh, E-selectin induc, rRNA inh HTS, RAD52 anneal inh)
C[C@@H]1CN([C@H](C)CO)C(=O)c2c(c3ccccc3n2C)-c2ccccc2CO[C@H]1CN(C)Cc1ccc2c(c1)OCCN2C	MLL AF4-AF9 inh 42!
COc1ccc(C(NC(=O)C2CCN(CCOc3ccc(Cl)cc3Cl)CC2)c2ccccc2C)cn1 (centres undefined)	rRNA inh HTS -29
O=C(Cc1ccncc1)NCC[C@@H]1CC[C@@H](NC(=O)C2CCCCC2)[C@@H](CO)O1	none
CN1C(=O)[C@@](O)(c2cn(C)c3ccccc23)c2cc(Br)ccc21	rRNA inh HTS -23 (no result: RAD54 branch)
Cc1[nH]nc2c1C(c1ccc(Br)cc1)N(Cc1ccccc1)C2=O (centres undefined)	rRNA inh HTS -25 (no result: RAD54 branch, MLL AF4-AF9 inh)
CO[C@H]1CN(C)C(=O)c2ccc(NC(=O)C3CC3)cc2OC[C@H](C)N(CC2CCOCC2)C[C@H]1C	none
COc1ccc(-n2cc(C(=O)c3ccccc3O)cn2)cc1	none (no result: RAD54 branch, E-selectin induc)
CN(CCc1ccccc1)c1cc2c(c3c1ccn3C)C1CCC2O1 (centres undefined)	MLL AF4-AF9 inh 28
Cc1cc(OC(=O)c2ccc(Cl)cc2Cl)c([N+](=O)[O-])c(=O)[nH]1	MLL AF4-AF9 inh 37
O=C(CCC(=O)Nc1ccc(Br)cc1)N/N=C/c1ccccc1O	rRNA inh HTS -15
CC(=O)c1c(C)[nH]c(C(=O)Nc2nc(-c3ccc(Cl)cc3)cs2)c1C	none (no result: RAD54 branch, MLL AF4-AF9 inh, E-selectin induc, rRNA inh HTS, RAD52 anneal inh)
COc1cccc(OC)c1OCCCOc1cccc2cccnc12	rRNA inh HTS -28.8
O=C1C(Cl)=C(NCCc2ccccc2)C(=O)c2ccccc21	rRNA inh HTS -37
CCOC(=O)c1sc(=S)n(C)c1NC(=O)c1cccc(Br)c1	rRNA inh HTS -48.7
Oc1ccc(/C=N/Nc2cc(N3CCOCC3)nc(N3CCOCC3)n2)cc1O	rRNA inh HTS -25 (no result: RAD54 branch)
COCC#Cc1ccc2c(c1)O[C@H](CN(C)Cc1ccncc1)[C@@H](C)CN([C@@H](C)CO)S2(=O)=O	none
O=c1oc2ccccc2c(O)c1CN1CCCCC1	none (no result: MLL AF4-AF9 inh, E-selectin induc, rRNA inh HTS, INS-1E GSIS act, RAD52 anneal inh)
OC[C@@H]1[C@H](c2ccc(C#CC3CCCC3)cc2)[C@H]2CN(CCC(F)(F)F)CCCCN12	MLL AF4-AF9 inh 25.3
C[C@H](CO)N1C[C@H](C)[C@@H](CN(C)C(=O)CCC(F)(F)F)OCCCC[C@H](C)Oc2ccc(NC(=O)Cc3ccccc3)cc2C1=O	none
CC(C)C[C@H]1COCc2cn(nn2)CC[C@H](Cc2ccccc2)C(=O)N1	none (no result: RAD54 branch)
COc1ccc(S(=O)(=O)Nc2ccc3c(c2)CC(=O)N([C@@H](C)CO)C[C@H](C)[C@H](CN(C)C(=O)NC2CCCCC2)O3)cc1	E-selectin induc inconclusive
NC(=O)c1cc(C(N)=O)nc(Cl)n1	none (no result: RAD54 branch)
Cc1cccc(S(=O)(=O)N2C[C@H]3[C@@H](c4ccccc42)[C@H](CO)N3C(=O)C2CC2)c1	none
